Assay results as given in ChEMBL document CHEMBL3352155, “Synthesis, antitumor activity, and structure-activity relationship study of trihydroxylated 2,4,6-triphenyl pyridines as potent and selective topoisomerase II inhibitors” (Eur J Med Chem, 2014).
Counter-ions that a name gives are not always drawn.

Assays:
[1] = tested on: T47D; experiment: Cytotoxicity against human T47D cells after 4 days by CCK-8 assay; assay type: functional, cell-based; conditions: 96 h
Outline: (§1)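 Cells were seeded at 2–4 × 10^4 per well and grown overnight in medium with 10% FBS at 37 °C under 5% CO2. On day 2, after 4 h FBS starvation, the medium was replaced with medium holding graded compound concentrations. On day 4, CCK-8 was added for 4 h and A450 was read. IC50 came from a four-parameter logistic fit; three experiments run in triplicate.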

[2] = Cytotoxicity against human HCT15 cells […] by CCK-8 assay; assay type: functional, cell-based; conditions: HCT-15; outline: as §1
[3] = tested on: HEK293; experiment: Cytotoxicity against HEK293 cells after 4 days by CCK-8 assay; assay type: cell-based; conditions: Homo sapiens, HEK293, 96 h; outline: as §1
[4] = tested on: DU-145; experiment: Cytotoxicity against human DU145 cells after 4 days by CCK-8 assay; assay type: functional, cell-based; conditions: DU-145, 96 h; outline: as §1
[5] = target: T1, DNA topoisomerase 1 (Homo sapiens) (UniProt P11387); experiment: Inhibition of recombinant human DNA topoisomerase 1 assessed as relaxation of supercoiled DNA pBR322 at 100 uM after 30 mins using ethidium bromide staining by agarose gel electrophoresis
T1 sequence (whole entry): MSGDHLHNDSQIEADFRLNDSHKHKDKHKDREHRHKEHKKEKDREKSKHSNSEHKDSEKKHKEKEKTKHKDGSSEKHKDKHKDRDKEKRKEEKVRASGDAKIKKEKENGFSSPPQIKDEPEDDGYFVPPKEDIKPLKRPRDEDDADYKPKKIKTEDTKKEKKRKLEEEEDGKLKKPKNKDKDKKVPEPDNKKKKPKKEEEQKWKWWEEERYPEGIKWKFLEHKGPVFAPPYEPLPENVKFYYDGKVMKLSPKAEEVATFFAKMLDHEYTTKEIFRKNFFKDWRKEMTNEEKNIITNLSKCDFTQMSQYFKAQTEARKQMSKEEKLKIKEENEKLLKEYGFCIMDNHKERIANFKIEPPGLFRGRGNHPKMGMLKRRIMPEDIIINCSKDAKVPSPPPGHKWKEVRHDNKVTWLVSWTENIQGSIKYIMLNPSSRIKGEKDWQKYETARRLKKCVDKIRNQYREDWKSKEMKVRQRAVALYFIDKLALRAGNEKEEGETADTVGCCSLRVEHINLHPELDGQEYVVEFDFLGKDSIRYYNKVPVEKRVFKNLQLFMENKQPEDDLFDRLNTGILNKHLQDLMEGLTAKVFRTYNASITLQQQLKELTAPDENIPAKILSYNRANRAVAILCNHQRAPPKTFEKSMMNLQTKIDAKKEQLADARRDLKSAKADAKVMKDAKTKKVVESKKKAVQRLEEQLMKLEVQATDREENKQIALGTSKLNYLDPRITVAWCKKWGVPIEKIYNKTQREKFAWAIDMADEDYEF
Outline: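 A mix of 100 ng supercoiled pBR322 and 1 unit recombinant human topo I, with or without compound, was held 30 min at 37 °C. Buffer was 10 mM Tris-HCl pH 7.9, 150 mM NaCl, 0.1% BSA, 1 mM spermidine and 5% glycerol. A sarcosyl stop solution ended the reaction. Products ran on 1% agarose in TAE at 15 V for 7 h, were stained with ethidium bromide and quantitated under UV.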

[6] = target: DNA topoisomerase 2-alpha (Homo sapiens) (UniProt P11388); experiment: Inhibition of recombinant human DNA topoisomerase 2alpha assessed as relaxation of supercoiled DNA pBR322 at 20 uM after 30 mins using ethidium bromide staining by agarose gel electrophoresis
Outline: (§2)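 The reaction held 200 ng supercoiled pBR322 with 1 unit human topo IIα, with or without compound, for 30 min at 30 °C. Buffer was 10 mM Tris-HCl pH 7.9, 50 mM NaCl, 5 mM MgCl2, 1 mM EDTA, 1 mM ATP and BSA. EDTA was added to stop it. Products ran on 1% agarose in TAE at 25 V for 4 h, were stained with ethidium bromide, and supercoiled DNA was quantitated under UV.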

[7] = target: DNA topoisomerase 2-alpha (Homo sapiens) (UniProt P11388); experiment: Inhibition of recombinant human DNA topoisomerase 2alpha assessed as relaxation of supercoiled DNA pBR322 at 100 uM after 30 mins using ethidium bromide staining by agarose gel electrophoresis; outline: as §2

DNA topoisomerase 2-alpha (Homo sapiens), sequence (P11388 whole entry): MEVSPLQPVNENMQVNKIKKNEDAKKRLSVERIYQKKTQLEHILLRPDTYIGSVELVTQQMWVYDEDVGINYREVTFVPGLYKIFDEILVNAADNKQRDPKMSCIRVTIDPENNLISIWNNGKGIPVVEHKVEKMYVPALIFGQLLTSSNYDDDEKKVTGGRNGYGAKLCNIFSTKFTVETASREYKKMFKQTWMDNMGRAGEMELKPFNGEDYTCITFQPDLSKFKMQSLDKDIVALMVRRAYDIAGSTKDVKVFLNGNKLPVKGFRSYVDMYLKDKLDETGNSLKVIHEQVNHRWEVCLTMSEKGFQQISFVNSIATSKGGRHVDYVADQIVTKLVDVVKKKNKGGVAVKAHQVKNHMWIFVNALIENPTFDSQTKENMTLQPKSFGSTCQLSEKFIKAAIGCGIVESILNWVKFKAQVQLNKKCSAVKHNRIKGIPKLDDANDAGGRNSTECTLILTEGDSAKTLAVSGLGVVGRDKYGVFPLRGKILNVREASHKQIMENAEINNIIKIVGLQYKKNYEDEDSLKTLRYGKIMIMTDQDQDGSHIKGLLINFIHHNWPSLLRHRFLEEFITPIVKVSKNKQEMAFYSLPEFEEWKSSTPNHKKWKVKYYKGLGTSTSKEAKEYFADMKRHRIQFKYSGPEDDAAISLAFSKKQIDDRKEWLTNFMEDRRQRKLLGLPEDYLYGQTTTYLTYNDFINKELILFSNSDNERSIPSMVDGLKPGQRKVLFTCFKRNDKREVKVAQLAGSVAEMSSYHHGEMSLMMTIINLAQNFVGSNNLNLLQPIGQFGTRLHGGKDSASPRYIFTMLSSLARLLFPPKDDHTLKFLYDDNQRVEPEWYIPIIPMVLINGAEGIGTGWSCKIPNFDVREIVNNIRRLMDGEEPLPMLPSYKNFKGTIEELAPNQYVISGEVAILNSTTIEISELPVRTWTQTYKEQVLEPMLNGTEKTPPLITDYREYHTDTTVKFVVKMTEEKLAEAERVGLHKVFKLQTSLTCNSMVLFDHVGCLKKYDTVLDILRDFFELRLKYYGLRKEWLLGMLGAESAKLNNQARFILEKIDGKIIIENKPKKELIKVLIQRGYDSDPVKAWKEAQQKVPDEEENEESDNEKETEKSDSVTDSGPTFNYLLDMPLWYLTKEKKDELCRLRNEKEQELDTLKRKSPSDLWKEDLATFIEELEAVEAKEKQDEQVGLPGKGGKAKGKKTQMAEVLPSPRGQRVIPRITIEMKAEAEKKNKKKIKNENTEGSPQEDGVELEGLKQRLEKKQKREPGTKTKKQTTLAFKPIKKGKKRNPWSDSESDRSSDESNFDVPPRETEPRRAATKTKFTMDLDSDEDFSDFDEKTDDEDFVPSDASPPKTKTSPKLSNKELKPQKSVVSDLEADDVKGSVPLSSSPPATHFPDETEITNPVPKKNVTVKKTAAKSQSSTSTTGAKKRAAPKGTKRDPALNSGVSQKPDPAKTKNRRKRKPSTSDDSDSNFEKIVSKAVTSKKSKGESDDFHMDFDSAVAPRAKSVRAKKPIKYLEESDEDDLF

SMILES | inhibition [5] [%] | inhibition [6] [%] | inhibition [7] [%] | IC50 [1] [µM] | IC50 [2] [µM] | IC50 [3] [µM] | IC50 [4] [µM]
CC[C@@]1(O)C(=O)OCc2c1cc1n(c2=O)Cc2cc3ccccc3nc2-1 [CAMPTOTHECIN] |  |  |  | 0.75 | 1.98 | 0.28 | 
COc1cccc2c1C(=O)c1c(O)c3c(c(O)c1C2=O)C[C@@](O)(C(=O)CO)C[C@@H]3O[C@H]1C[C@H](N)[C@H](O)[C@H](C)O1 [DOXORUBICIN HYDROCHLORIDE] |  |  |  | 3.12 |  | 1.22 | 3.89
Oc1ccc(-c2cc(-c3ccc(O)cc3)nc(-c3ccccc3O)c2)cc1 | 0 | 1.8 | 44 | > 50 | > 50 | 26.3 | > 50
Oc1ccc(-c2cc(-c3ccccc3O)nc(-c3ccccc3O)c2)cc1 | 3.7 | 2.9 | 46.9 | 18.3 | > 50 | > 50 | > 50
COc1cc([C@@H]2c3cc4c(cc3[C@@H](O[C@@H]3O[C@@H]5CO[C@@H](C)O[C@H]5[C@H](O)[C@H]3O)[C@H]3COC(=O)[C@H]23)OCO4)cc(OC)c1O [ETOPOSIDE] |  |  |  | 8.74 | 7.74 | 1.04 | 
Oc1cccc(-c2cc(-c3ccccc3O)cc(-c3cccc(O)c3)n2)c1 | 0 | 9.3 | 100 | 4.57 | 5.15 | 0.13 | > 50
Oc1ccc(-c2cc(-c3ccccc3O)cc(-c3cccc(O)c3)n2)cc1 | 0 | 7.4 | 92.2 | 0.65 | 4.85 | 5.65 | 5.37
Oc1ccccc1-c1cc(-c2ccccc2O)nc(-c2ccccc2O)c1 | 0 | 10.1 | 95.1 | 2.51 | 2.18 | 0.14 | 5.04
Oc1cccc(-c2cc(-c3ccccc3O)nc(-c3ccccc3O)c2)c1 | 4.9 | 7.1 | 99.4 | 3.42 | 5.02 | 0.08 | 5.4
Oc1ccc(-c2cc(-c3cccc(O)c3)cc(-c3ccccc3O)n2)cc1 | 8.4 | 1.6 | 31.3 | > 50 | > 50 | > 50 | > 50
Oc1cccc(-c2cc(-c3cccc(O)c3)nc(-c3ccccc3O)c2)c1 | 1.9 |  | 11.3 | > 50 | > 50 | > 50 | > 50
Oc1ccc(-c2cc(-c3ccccc3O)cc(-c3ccccc3O)n2)cc1 | 0.3 | 21.3 | 77.6 | 0.96 | 8.24 | 6.99 | 0.36
Oc1ccc(-c2cc(-c3ccc(O)cc3)nc(-c3ccc(O)cc3)c2)cc1 | 3.8 | 7.9 | 79.1 | 4.27 | 5.12 | 0.79 | 3.16
Oc1cccc(-c2cc(-c3ccccc3O)cc(-c3ccccc3O)n2)c1 | 0 | 6.6 | 87.9 | 5.76 | 3.39 | 0.73 | 3.98
Oc1ccc(-c2cc(-c3ccccc3O)cc(-c3ccc(O)cc3)n2)cc1 | 0.4 | 5.4 | 100 | 5.35 | 1.92 | 0.78 | 0.98

Second part, led by results:

inhibition [5] [%] | inhibition [6] [%] | inhibition [7] [%] | SMILES | IC50 [1] [µM] | IC50 [2] [µM] | IC50 [3] [µM] | IC50 [4] [µM]
0 | 9.6 | 100 | Oc1ccc(-c2cc(-c3cccc(O)c3)nc(-c3cccc(O)c3)c2)cc1 | 2.23 | 3.81 | 0.73 | 1.76
0 | 8.3 | 100 | Oc1cccc(-c2cc(-c3cccc(O)c3)nc(-c3cccc(O)c3)c2)c1 | 2.05 | 3.95 | 0.74 | 4.04
0 | 3.7 | 100 | Oc1ccc(-c2cc(-c3cccc(O)c3)cc(-c3cccc(O)c3)n2)cc1 | 3.92 | 3.09 | 1.56 | 1.94
0 | 48.2 | 90.1 | Oc1ccc(-c2cc(-c3cccc(O)c3)cc(-c3ccc(O)cc3)n2)cc1 | 4.07 | > 50 | > 50 | 1.4
1.5 | 38.5 | 80.6 | Oc1ccc(-c2cc(-c3cccc(O)c3)nc(-c3ccccc3O)c2)cc1 | 4.81 | 5.83 | 7.42 | 3.42
0 | 15.8 | 100 | Oc1ccc(-c2cc(-c3ccc(O)cc3)nc(-c3cccc(O)c3)c2)cc1 | 4.47 | 3.52 | 0.84 | 5.8
